Measurements reported in ChEMBL document CHEMBL1145910, “5,6,7-trisubstituted 4-aminopyrido[2,3-d]pyrimidines as novel inhibitors of adenosine kinase” (J Med Chem, 2003).

Experiments:
Adenosine kinase [1] = biological target: Adenosine kinase (Rattus norvegicus, UniProt Q64640); test: Inhibition adenosine kinase activity in rat brain in vitro; format: tissue-based
Adenosine kinase [2] = biological target: Adenosine kinase (Homo sapiens, UniProt P55263); test: Inhibition of adenosine kinase activity in IMR-32 human neuroblastoma cells; format: cell-based
Mus musculus = test: Percent maximal protective effect for hotplate analgesia in mice after 30 umol/kg intraperitoneal administration; format: functional
In short: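 Mice (n = 6-8 per group) tested on 55 °C hotplate 30 min after intraperitoneal dosing. %MPE = (postdrug latency − vehicle latency)/(cutoff latency − vehicle latency) × 100, cutoff 180 s; significance versus vehicle-treated mice at p < 0.05.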

Rattus norvegicus = test: Reduction in formalin induced nociception after 10 umol/kg intraperitoneal administration

Adenosine kinase (Homo sapiens, UniProt P55263), sequence (P55263 whole entry): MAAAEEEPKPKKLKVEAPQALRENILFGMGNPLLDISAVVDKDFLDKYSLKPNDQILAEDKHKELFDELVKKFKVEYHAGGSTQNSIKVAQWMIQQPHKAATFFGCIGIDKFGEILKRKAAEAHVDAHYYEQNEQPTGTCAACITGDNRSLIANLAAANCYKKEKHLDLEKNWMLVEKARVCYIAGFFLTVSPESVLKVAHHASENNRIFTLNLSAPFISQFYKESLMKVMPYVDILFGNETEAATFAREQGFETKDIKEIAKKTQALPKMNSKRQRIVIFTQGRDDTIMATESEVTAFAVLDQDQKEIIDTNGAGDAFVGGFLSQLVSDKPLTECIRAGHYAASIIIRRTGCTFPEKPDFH
Adenosine kinase (Rattus norvegicus, UniProt Q64640), sequence (Q64640 whole entry): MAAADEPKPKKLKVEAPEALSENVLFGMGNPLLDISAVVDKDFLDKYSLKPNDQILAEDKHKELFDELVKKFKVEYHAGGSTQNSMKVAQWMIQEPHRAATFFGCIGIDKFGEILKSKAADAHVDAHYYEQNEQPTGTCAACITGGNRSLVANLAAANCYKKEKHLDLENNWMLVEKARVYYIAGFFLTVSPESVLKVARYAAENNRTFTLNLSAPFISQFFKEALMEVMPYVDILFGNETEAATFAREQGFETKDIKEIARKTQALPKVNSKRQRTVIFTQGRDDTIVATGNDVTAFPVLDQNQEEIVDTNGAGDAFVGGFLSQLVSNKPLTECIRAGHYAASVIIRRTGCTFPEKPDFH

| IC50 (Adenosine kinase [1]) [nM] | IC50 (Adenosine kinase [2]) [nM] | Structure (SMILES) | Max protective effect (Mus musculus) [%] | Max protective effect (Rattus norvegicus) [%] |
| --- | --- | --- | --- | --- |
| 400 | > 1000 | CC(C)c1c(-c2ccc(N3CCOCC3)nc2)nc2ncnc(N)c2c1-c1cccc(Br)c1 |  |  |
| 300 | > 1000 | CN(C)c1ccc(-c2nc3ncnc(N)c3c(-c3cccc(Br)c3)c2C2CCCCC2)cn1 |  |  |
| 0.25 | 288 | Cc1ccc(-c2c(-c3cccs3)nc3ncnc(N)c3c2-c2ccc(C)c(F)c2)cc1F |  |  |
| 0.43 | 25 | COc1ccc(-c2c(-c3cccs3)nc3ncnc(N)c3c2-c2cc(Br)cs2)cc1OC |  |  |
| 350 | 1500 | CN(C)c1ccc(-c2nc3ncnc(N)c3cc2-c2ccccc2)cc1 |  |  |
| 6.7 | > 1000 | CC(C)c1ccc(-c2c(-c3ccc(N(C)C)cc3)nc3ncnc(N)c3c2-c2ccc(C(C)C)cc2)cc1 |  |  |
| 5 | 197 | Nc1ncnc2nc(-c3ccc(N4CCOCC4)nc3)c(-c3ccc(F)cc3)c(-c3cccc(Br)c3)c12 |  |  |
| 3.2 | 53 | CN(C)c1ccc(-c2nc3ncnc(N)c3c(-c3ccccc3)c2-c2ccccc2)cn1 | 50 | 38 |
| 410 | 22000 | Clc1ccc(-c2cnc3c(N4CCOCC4)ncnc3n2)cc1 |  |  |
| 4 | 155 | Nc1ncnc2nc(-c3ccc(N4CCOCC4)nc3)c(-c3ccccc3)c(-c3cccc(Br)c3)c12 |  |  |
| 60 | 625 | CN(C)c1ccc(-c2nc3ncnc(N)c3c(-c3cc(Br)cs3)c2C2CC2)cn1 |  |  |
| 3.1 | 350 | COc1ccc(-c2c(-c3ccc(N(C)C)cc3)nc3ncnc(N)c3c2-c2cccc(Br)c2)cc1OC |  |  |
| 3 | 163 | COC(=O)Cc1c(-c2cccs2)nc2ncnc(N)c2c1-c1cccc(Br)c1 |  |  |
| 0.55 | 49 | Nc1ncnc2nc(-c3cccs3)c(-c3ccccc3)c(-c3ccccc3)c12 |  |  |
| 16 | 250 | CN(C)c1ccc(-c2nc3ncnc(N)c3c(-c3ccccc3)c2-c2ccccc2)cc1 | 77 |  |
| 0.98 | 367 | COCCN(C)c1ccc(-c2nc3ncnc(N)c3c(-c3cc(Br)cs3)c2-c2ccc(OC)c(OC)c2)cc1 |  |  |
| 37 | 130 | CN(C)c1ccc(-c2c(-c3ccc(N4CCOCC4)nc3)nc3ncnc(N)c3c2-c2cccc(Cl)c2)cc1 |  |  |
| 5 | 130 | CN(C)c1ccc(-c2nc3ncnc(N)c3c(-c3cccc(Cl)c3)c2-c2ccccc2)cn1 | 56 | 39 |
| 55 | 625 | CCCCCc1c(-c2ccc(N(C)C)nc2)nc2ncnc(N)c2c1-c1cccc(Br)c1 |  |  |
| 63 | 450 | Nc1ncnc2nc(-c3ccc(N4CCOCC4)nc3)c(Cc3ccccc3)c(-c3cccc(Br)c3)c12 |  |  |
